Assay results published in ChEMBL document CHEMBL3046625, “Herbicidal and Fungicidal Activities of Lactones in Kava (Piper methysticum)” (2006).

Columns and labels:
Type in all cases: functional
Trichoderma viride [1] = test: Antifungal activity against Hypocrea rufa assessed as growth inhibition at 10 ppm after 4 days relative to untreated control; details: 96 h, read-out: GI
Summary of the method: (§1)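 Fungal cultures kept on potato dextrose agar (PDA) and subcultured on fresh medium for 3 days before testing. PDA plates held kava lactones dissolved in water at 10 or 50 ppm. Plates were inoculated with plugs from the actively growing fungal margin and incubated at 25 °C for 4 days. Distilled-water controls. Completely randomized design, at least three replicates, ANOVA.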

Lactuca sativa [2] = test: Herbicidal activity against Lactuca sativa cv. Great Lakes 366 (lettuce) assessed as inhibition of root length at 10 ppm relative to untreated control
Summary of the method: (§2)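 Pure reference kava lactones diluted to 1 and 10 ppm. Seeds were sterilized in 1% sodium hypochlorite for 30 min and rinsed in distilled water; germination >80%. Five replicates were incubated at 25 °C, 4000 lx, 8/16 h day/night, 75% humidity. Distilled-water controls. After 7 days, germinated seeds were counted and shoot and root lengths measured.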

Trichoderma viride [3] = test: Antifungal activity against Hypocrea rufa assessed as growth inhibition at 50 ppm after 4 days relative to untreated control; details: 96 h, read-out: GI; summary of the method: as §1
Lactuca sativa [4] = test: Herbicidal activity against Lactuca sativa cv. Great Lakes 366 (lettuce) assessed as inhibition of shoot length at 10 ppm relative to untreated control; summary of the method: as §2
Fusarium solani [5] = test: Antifungal activity against Fusarium solani assessed as growth inhibition at 10 ppm after 4 days relative to untreated control; details: 96 h, read-out: GI; summary of the method: as §1
[6] = system: Colletotrichum gloeosporioides; test: Antifungal activity against Colletotrichum gloeosporioides assessed as growth inhibition at 10 ppm after 4 days relative to untreated control; details: 96 h, read-out: GI; summary of the method: as §1
Fusarium oxysporum [7] = test: Antifungal activity against Fusarium oxysporum assessed as growth inhibition at 50 ppm after 4 days relative to untreated control; details: 96 h, read-out: GI; summary of the method: as §1
Echinochloa crus-galli [8] = test: Herbicidal activity against Echinochloa crus-galli (barnyard grass) assessed as inhibition of shoot length at 1 ppm relative to untreated control; summary of the method: as §2
Lactuca sativa [9] = test: Herbicidal activity against Lactuca sativa cv. Great Lakes 366 (lettuce) assessed as inhibition of germination at 10 ppm relative to untreated control; summary of the method: as §2
Echinochloa crus-galli [10] = test: Herbicidal activity against Echinochloa crus-galli (barnyard grass) assessed as inhibition of root length at 1 ppm relative to untreated control; summary of the method: as §2
Fusarium solani [11] = test: Antifungal activity against Fusarium solani assessed as growth inhibition at 50 ppm after 4 days relative to untreated control; details: 96 h, read-out: GI; summary of the method: as §1
Echinochloa crus-galli [12] = test: Herbicidal activity against Echinochloa crus-galli (barnyard grass) assessed as inhibition of germination at 1 ppm relative to untreated control; summary of the method: as §2
Echinochloa crus-galli [13] = test: Herbicidal activity against Echinochloa crus-galli (barnyard grass) assessed as inhibition of shoot length at 10 ppm relative to untreated control; summary of the method: as §2
Echinochloa crus-galli [14] = test: Herbicidal activity against Echinochloa crus-galli (barnyard grass) assessed as inhibition of germination at 10 ppm relative to untreated control; summary of the method: as §2
Echinochloa crus-galli [15] = test: Herbicidal activity against Echinochloa crus-galli (barnyard grass) assessed as inhibition of root length at 10 ppm relative to untreated control; summary of the method: as §2
Fusarium oxysporum [16] = test: Antifungal activity against Fusarium oxysporum assessed as growth inhibition at 10 ppm after 4 days relative to untreated control; details: 96 h, read-out: GI; summary of the method: as §1
[17] = system: Colletotrichum gloeosporioides; test: Antifungal activity against Colletotrichum gloeosporioides assessed as growth inhibition at 50 ppm after 4 days relative to untreated control; details: 96 h, read-out: GI; summary of the method: as §1
Lactuca sativa [18] = test: Herbicidal activity against Lactuca sativa cv. Great Lakes 366 (lettuce) assessed as inhibition of root length at 1 ppm relative to untreated control; summary of the method: as §2
Lactuca sativa [19] = test: Herbicidal activity against Lactuca sativa cv. Great Lakes 366 (lettuce) assessed as inhibition of germination at 1 ppm relative to untreated control; summary of the method: as §2
Lactuca sativa [20] = test: Herbicidal activity against Lactuca sativa cv. Great Lakes 366 (lettuce) assessed as inhibition of shoot length at 1 ppm relative to untreated control; summary of the method: as §2

Row | Structure (SMILES) | inhibition of growth at 10 ppm (Trichoderma viride [1]) | inhibition at 10 ppm (Lactuca sativa [2]) | inhibition of growth at 50 ppm (Trichoderma viride [3]) | inhibition at 10 ppm (Lactuca sativa [4]) | inhibition of growth at 10 ppm (Fusarium solani [5]) | inhibition of growth at 10 ppm [6] | inhibition of growth at 50 ppm (Fusarium oxysporum [7]) | inhibition at 1 ppm (Echinochloa crus-galli [8]) | inhibition at 10 ppm (Lactuca sativa [9]) | inhibition at 1 ppm (Echinochloa crus-galli [10]) | inhibition of growth at 50 ppm (Fusarium solani [11]) | inhibition at 1 ppm (Echinochloa crus-galli [12]) | inhibition at 10 ppm (Echinochloa crus-galli [13]) | inhibition at 10 ppm (Echinochloa crus-galli [14]) | inhibition at 10 ppm (Echinochloa crus-galli [15]) | inhibition of growth at 10 ppm (Fusarium oxysporum [16]) | inhibition of growth at 50 ppm [17] | inhibition at 1 ppm (Lactuca sativa [18]) | inhibition at 1 ppm (Lactuca sativa [19]) | inhibition at 1 ppm (Lactuca sativa [20])
1 | COC1=CC(=O)O[C@@H](CCc2ccccc2)C1 [DIHYDROKAWAIN] | 0% | 15.6% | 16.2% | 74.3% | 0% | 0% | 21.7% | 56.6% | 25.9% | 53.1% | 38.7% | 46.7% | 61.2% | 50% | 58.9% | 10.1% | 33.3% |  |  | 
2 | COc1cc(/C=C/c2ccccc2)oc(=O)c1 [DESMETHOXYYANGONIN] | 0% | 63.3% | 0% | 82.4% | 27.4% | 0% | 24.6% | 31.7% | 59.2% | 46.4% | 33.9% | 43.3% | 59.9% | 60% | 51.3% | 11.6% | 22.2% | 50.3% | 48.1% | 74.9%
3 | COC1=CC(=O)O[C@@H](/C=C/c2ccccc2)C1 [KAVAIN] | 0% | 62.6% | 0% | 86.1% | 29% | 0% | 17.4% |  | 59.2% | 39.7% | 29% | 46.7% | 47.6% | 46.7% | 46.9% | 0% | 0% | 59.9% | 51.9% | 75.9%
4 | COC1=CC(=O)O[C@@H](CCc2ccc3c(c2)OCO3)C1 [DIHYDROMETHYSTICIN] | 0% | 74.8% | 0% | 76.5% | 40.3% | 0% | 31.9% | 48.6% | 89.9% | 32.1% | 48.4% | 50% | 55.6% | 56.7% | 48.2% | 18.8% | 27.8% |  |  | 
5 | COC1=CC(=O)O[C@@H](/C=C/c2ccc3c(c2)OCO3)C1 [METHYSTICIN] | 0% | 53.1% | 0% | 73.3% | 37.1% | 0% | 36.2% | 55% | 55.6% | 75.4% | 33.9% | 50% | 56% | 60% | 83.9% | 11.6% | 0% | 61.2% | 48.1% | 71.1%
6 | COc1ccc(/C=C/c2cc(OC)cc(=O)o2)cc1 [YANGONIN] |  | 68% | 0% | 78.6% |  |  | 39.1% | 53.1% | 59.2% | 42.9% | 41.9% | 56.7% | 58.2% | 56.7% | 43.8% |  | 0% | 36.1% | 44.4% | 63.1%
